{"source": "ChEMBL document CHEMBL1137012", "about": "“Structural optimization and biological evaluation of 2-substituted 5-hydroxyindole-3-carboxylates as potent inhibitors of human 5-lipoxygenase” (J Med Chem, 2009)", "key": {"Neutrophil [1]": {"system": "Neutrophil", "experiment": "Inhibition of […]-induced translocation of 5-lipoxygenase from cytosol to perinuclear region in human neutrophils at 0.1 uM to 10 uM by Western blot", "format": "functional, cell-based"}, "Rattus norvegicus [2]": {"system": "Rattus norvegicus", "experiment": "Antiinflammatory activity against lambda carrageenan-induced pleurisy in Wistar Han rat assessed as reduction in exudate volume at 4 mg/kg, ip administered 30 mins before carrageenan challenge measured after 4 hrs by trypan blue staining", "format": "functional", "parameters": "scale not given: the % may be the effect or the level left", "conditions": "route intraperitoneal", "in_short": "(§1)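 Male Wistar Han rats (220-230 g; n = 10 per group) received compound ip, or vehicle (DMSO 4%), 30 min before intrapleural λ-carrageenan under anaesthesia. After 4 h, exudate was collected and its volume measured. Leukocytes were counted by light microscopy after trypan blue staining. LTB4 was measured by EIA (ng/rat). Data are mean ± SE.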"}, "Rattus norvegicus [3]": {"system": "Rattus norvegicus", "experiment": "Antiinflammatory activity against lambda carrageenan-induced pleurisy in Wistar Han rat assessed as reduction in inflammatory cell number at 4 mg/kg, ip administered 30 mins before carrageenan challenge measured after 4 hrs by trypan blue staining", "format": "functional", "parameters": "scale not given: the % may be the effect or the level left", "conditions": "route intraperitoneal", "in_short": "as §1"}, "Rattus norvegicus [4]": {"system": "Rattus norvegicus", "experiment": "Antiinflammatory activity against lambda carrageenan-induced pleurisy in Wistar Han rat assessed as reduction in LTB4 levels at 4 mg/kg, ip before carrageenan challenge measured after 4 hrs by EIA", "format": "functional", "parameters": "scale not given: the % may be the effect or the level left", "conditions": "route intraperitoneal", "in_short": "as §1"}, "Neutrophil [5]": {"system": "Neutrophil", "experiment": "Inhibition of […]-induced translocation of 5-lipoxygenase from cytosol to perinuclear region in human neutrophils at 100 uM by Western blotblot", "format": "functional, cell-based"}, "Rattus norvegicus [6]": {"system": "Rattus norvegicus", "experiment": "Antiinflammatory activity against lambda carrageenan-induced pleurisy in Wistar Han rat assessed as reduction in LTB4 level at 10 mg/kg, ip administered 30 mins before carrageenan challenge measured after 4 hrs by EIA", "format": "functional", "parameters": "scale not given: the % may be the effect or the level left", "conditions": "route intraperitoneal", "in_short": "as §1"}, "Rattus norvegicus [7]": {"system": "Rattus norvegicus", "experiment": "Antiinflammatory activity against lambda carrageenan-induced pleurisy in Wistar Han rat assessed as reduction in cellular infiltration at 10 mg/kg, ip administered 30 mins before carrageenan challenge measured after 4 hrs by trypan blue staining", "format": "functional", "parameters": "scale not given: the % may be the effect or the level left", "conditions": "route intraperitoneal", "in_short": "as §1"}, "Rattus norvegicus [8]": {"system": "Rattus norvegicus", "experiment": "Antiinflammatory activity against lambda carrageenan-induced pleurisy in Wistar Han rat assessed as reduction in exudate volume at 10 mg/kg, ip administered 30 mins before carrageenan challenge measured after 4 hrs by trypan blue staining", "format": "functional", "parameters": "scale not given: the % may be the effect or the level left", "conditions": "route intraperitoneal", "in_short": "as §1"}}, "note": "Activity calls are given as the source filed them. No cut-off for these calls is given here.", "data": [{"smiles": "CC(C)c1ccc2c(c1)c(SC(C)(C)C)c(CC(C)(C)C(=O)O)n2Cc1ccc(Cl)cc1", "values": [{"measurement": "Activity", "setting": "Neutrophil [1]", "result": "inactive"}]}, {"smiles": "CCOC(=O)c1c(Cc2cccc(Cl)c2)[nH]c2c1cc(O)c1ccccc12", "values": [{"measurement": "Activity", "setting": "Rattus norvegicus [2]", "result": 77, "unit": "%"}, {"measurement": "Activity", "setting": "Rattus norvegicus [3]", "result": 40, "unit": "%"}, {"measurement": "Activity", "setting": "Rattus norvegicus [4]", "result": 49, "unit": "%"}, {"measurement": "Activity", "setting": "Neutrophil [5]", "result": "inactive"}]}, {"smiles": "CC(c1cc2ccccc2s1)N(O)C(N)=O", "note": "(stereo not drawn) [ZILEUTON]", "values": [{"measurement": "Activity", "setting": "Rattus norvegicus [6]", "result": 66, "unit": "%"}, {"measurement": "Activity", "setting": "Rattus norvegicus [7]", "result": 41, "unit": "%"}, {"measurement": "Activity", "setting": "Rattus norvegicus [8]", "result": 77, "unit": "%"}]}]}
